Results from ChEMBL document CHEMBL1149279, “2,4,6-trisubstituted pyrimidines as a new class of selective adenosine A1 receptor antagonists” (J Med Chem, 2004).

Tests used:
[1] = target: T1, Adenosine receptor A3 (Homo sapiens) (UniProt P0DMS8); experiment: Displacement of [125I]AB-MECA from human adenosine A3 receptor expressed in HEK293 cells at 1 uM; format: cell-based
T1 sequence (whole entry): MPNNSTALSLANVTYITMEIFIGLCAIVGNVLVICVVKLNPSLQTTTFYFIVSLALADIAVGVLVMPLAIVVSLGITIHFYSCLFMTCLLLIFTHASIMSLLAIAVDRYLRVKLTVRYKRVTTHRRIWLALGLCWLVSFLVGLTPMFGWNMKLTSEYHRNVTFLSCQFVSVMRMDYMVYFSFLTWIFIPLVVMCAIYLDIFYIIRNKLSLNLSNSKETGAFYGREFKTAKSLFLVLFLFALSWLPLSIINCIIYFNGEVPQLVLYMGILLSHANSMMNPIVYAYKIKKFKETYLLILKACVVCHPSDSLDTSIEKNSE

Adenosine receptor A1 = target: T2, Adenosine receptor A1 (Homo sapiens, UniProt P30542); experiment: Displacement of [3H]DPCPX from human adenosine A1 receptor expressed in CHO cells; format: cell-based
T2 sequence (P30542 whole entry): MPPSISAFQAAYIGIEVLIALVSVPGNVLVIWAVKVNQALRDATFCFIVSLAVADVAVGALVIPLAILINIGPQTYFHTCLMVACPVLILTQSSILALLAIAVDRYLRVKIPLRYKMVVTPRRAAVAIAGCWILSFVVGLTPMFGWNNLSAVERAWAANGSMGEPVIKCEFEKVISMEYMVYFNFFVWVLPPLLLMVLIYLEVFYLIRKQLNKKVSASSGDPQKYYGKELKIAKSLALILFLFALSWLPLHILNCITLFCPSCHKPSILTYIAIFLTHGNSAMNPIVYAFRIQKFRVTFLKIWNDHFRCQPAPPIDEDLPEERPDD

Adenosine receptor A2a [2] = target: T3, Adenosine receptor A2a (Homo sapiens, UniProt P29274); experiment: Displacement of [3H]ZM241385 from human adenosine A2A receptor expressed in HEK293 cells at 1 uM; format: cell-based
T3 sequence (P29274 whole entry): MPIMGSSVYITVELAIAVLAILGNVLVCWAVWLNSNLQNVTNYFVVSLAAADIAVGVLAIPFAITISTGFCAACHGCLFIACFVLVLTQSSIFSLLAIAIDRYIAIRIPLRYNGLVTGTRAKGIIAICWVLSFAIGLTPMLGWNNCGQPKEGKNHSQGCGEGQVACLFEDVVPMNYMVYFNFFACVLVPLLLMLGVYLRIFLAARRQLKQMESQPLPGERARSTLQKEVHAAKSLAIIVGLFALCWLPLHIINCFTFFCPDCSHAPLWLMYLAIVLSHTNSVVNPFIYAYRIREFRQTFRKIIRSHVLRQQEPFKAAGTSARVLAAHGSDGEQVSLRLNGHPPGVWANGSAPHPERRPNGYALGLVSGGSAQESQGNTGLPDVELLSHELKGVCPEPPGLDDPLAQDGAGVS

Adenosine receptor A3 = target: T4, Adenosine receptor A3 (Homo sapiens, UniProt P0DMS8); experiment: Displacement of [125I]AB-MECA from human adenosine A3 receptor expressed in HEK293 cells; format: cell-based
T4 sequence (P0DMS8 whole entry): T1 sequence (whole entry)

[3] = target: T5, Adenosine receptor A2b (Homo sapiens) (UniProt P29275); experiment: Displacement of [3H]MRS1754 from human adenosine A2B receptor expressed in CHO cells at 1 uM; format: cell-based
T5 sequence (whole entry): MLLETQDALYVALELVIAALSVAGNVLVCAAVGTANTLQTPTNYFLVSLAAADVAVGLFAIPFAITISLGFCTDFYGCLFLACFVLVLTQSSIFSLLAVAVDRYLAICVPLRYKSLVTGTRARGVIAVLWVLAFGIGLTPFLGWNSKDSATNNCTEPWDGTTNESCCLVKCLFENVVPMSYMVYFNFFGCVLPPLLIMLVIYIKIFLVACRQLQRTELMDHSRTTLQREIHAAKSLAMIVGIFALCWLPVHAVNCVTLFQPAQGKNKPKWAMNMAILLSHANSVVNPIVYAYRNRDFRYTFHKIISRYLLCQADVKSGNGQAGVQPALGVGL
Procedure, shortened: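 CHO cells stably transfected with human A2B supply the membranes (20 μg protein). [3H]MRS1754 at 1.2 nM final, 1 h at 25 °C in 50 mM Tris/HCl, 10 mM MgCl2, 1 mM EDTA, 0.01 w/v % CHAPS. Nonspecific binding with 1 mM NECA. Filtration and scintillation counting; % displacement at 1 μM, n = 2.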

Adenosine receptor A2a [4] = target: T3, Adenosine receptor A2a; experiment: Displacement of [3H]ZM-241385 from human adenosine A2A receptor expressed in HEK293 cells; format: cell-based
[5] = target: Adenosine receptors; A1 & A3 (Homo sapiens) (UniProt P30542+P0DMS8); experiment: Selectivity for human adenosine A1 receptor over human adenosine A3 receptor; format: protein assay
[6] = target: T6, Adenosine receptor A1 (Homo sapiens) (UniProt P30542); experiment: Antagonist activity at human adenosine A1 receptor expressed in CHO cells assessed as effect on forskolin-stimulated cAMP production at 1 uM; format: functional, cell-based; set-up: scale not given: the % may be the effect or the level left; settings: filed as antagonist
T6 sequence (whole entry): T2 sequence (P30542 whole entry)
Procedure, shortened: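 Human A1-expressing CHO cells, 2 × 10^5/well, grown overnight; in HEPES/DMEM (pH 7.4) with adenosine deaminase 0.8 IU/mL, rolipram 50 μM and cilostamide 50 μM, 30 min at 37 °C. Then CPA 1 μM, test compound 1 μM, 10 min; forskolin 10 μM added for 15 min. Stopped with ice-cold 0.1 M HCl. cAMP measured by [3H]cAMP/PKA competition; normalized to CPA (0%) and forskolin (100%). Three independent experiments in duplicate.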

[7] = target: T6, Adenosine receptor A1 (Homo sapiens); experiment: Antagonist activity at human adenosine A1 receptor expressed in CHO cells assessed as reversal of CPA-induced effect on forskolin-stimulated cAMP production at 10 uM; format: functional, cell-based; settings: filed as antagonist
[8] = target: T6, Adenosine receptor A1 (Homo sapiens); experiment: Displacement of [3H]DPCPX from human adenosine A1 receptor expressed in CHO cells at 1 uM; format: cell-based

Activity [1] | Ki (Adenosine receptor A1) | Activity (Adenosine receptor A2a [2]) | Ki (Adenosine receptor A3) | Ki (Adenosine receptor A2a [4]) | Structure (SMILES) | other results
23% | 27.6 nM (antagonist) | 0% | – | – | CCCCC(=O)Nc1nc(-c2ccccc2)cc(-c2ccccc2)n1 | –
– | – | – | 178 nM (antagonist) | 179 nM (antagonist) | O=C(Nc1cc(-c2ccccc2)nc(-c2ccccc2)n1)C1CCC1 | Activity ([3]; filed as antagonist): 74%
32% | – | – | – | 208 nM (antagonist) | O=C(Nc1cc(-c2ccccc2)nc(-c2ccccc2)n1)C1CCCCC1 | –
– | – | 17% | 1300 nM (antagonist) | – | O=C(Nc1cc(-c2ccccc2)nc(-c2ccccc2)n1)c1ccccc1 | Selectivity ratio [5]: 2
– | – | – | 147 nM (antagonist) | 899 nM (antagonist) | CCC(C)C(=O)Nc1cc(-c2ccccc2)nc(-c2ccccc2)n1 (centres undefined) | Activity [6]: 60%; Activity [3]: 44%; Activity [7]: Antagonist
– | – | – | 22.4 nM (antagonist) | 81.9 nM (antagonist) | CCC(=O)Nc1cc(-c2ccccc2)nc(-c2ccccc2)n1 | Selectivity ratio [5]: 2
49% | – | 18% | – | – | CC(C)(C)C(=O)Nc1cc(-c2ccccc2)nc(-c2ccccc2)n1 | –
– | 24.9 nM (antagonist) | – | 676 nM (antagonist) | 228 nM (antagonist) | O=C(Nc1nc(-c2ccccc2)cc(-c2ccccc2)n1)C1CC1 | –
13% | – | 0% | – | – | Cc1ccc(C(=O)Nc2nc(-c3ccccc3)cc(-c3ccccc3)n2)cc1 | Activity [8]: 37%
– | – | – | 6.88 nM (antagonist) | 489 nM (antagonist) | CC(=O)Nc1cc(-c2ccccc2)nc(-c2ccccc2)n1 | –
– | – | 0% | 3280 nM (antagonist) | – | O=C(Nc1nc(-c2ccccc2)cc(-c2ccccc2)n1)c1ccc(Cl)cc1 | Activity [8]: 0%
– | – | 31% | 237 nM (antagonist) | – | CC(=O)Nc1nc(-c2ccccc2)cc(-c2ccccc2)n1 | –
41% | – | 45% | – | – | COc1ccc(C(=O)Nc2nc(-c3ccccc3)cc(-c3ccccc3)n2)cc1 | Activity [8]: 31%
27% | 27.1 nM (antagonist) | 11% | – | – | CCC(CC)C(=O)Nc1nc(-c2ccccc2)cc(-c2ccccc2)n1 | –
45% | 8.87 nM (antagonist) | 44% | – | – | CC(C)C(=O)Nc1nc(-c2ccccc2)cc(-c2ccccc2)n1 | Activity ([3]; filed as antagonist): 79%
33% | – | 0% | – | – | O=C(Nc1cc(-c2ccccc2)nc(-c2ccccc2)n1)c1ccc(Cl)cc1 | Activity [8]: 35%
– | 109 nM (antagonist) | 48% | 392 nM (antagonist) | – | CCCCCC(=O)Nc1cc(-c2ccccc2)nc(-c2ccccc2)n1 | –
– | – | – | 267 nM (antagonist) | 376 nM (antagonist) | CC(C)C(=O)Nc1cc(-c2ccccc2)nc(-c2ccccc2)n1 | Selectivity ratio [5]: 24

Activity [1] | Ki (Adenosine receptor A1) | Activity (Adenosine receptor A2a [2]) | Ki (Adenosine receptor A3) | Ki (Adenosine receptor A2a [4]) | Structure (SMILES) | other results
24% | – | 0% | – | – | CCCCCC(=O)Nc1nc(-c2ccccc2)cc(-c2ccccc2)n1 | Activity [8]: 28%
– | – | – | 167 nM (antagonist) | 124 nM (antagonist) | CCCC(=O)Nc1cc(-c2ccccc2)nc(-c2ccccc2)n1 | –
– | 46.4 nM (antagonist) | – | 547 nM (antagonist) | 893 nM (antagonist) | CCC(=O)Nc1nc(-c2ccccc2)cc(-c2ccccc2)n1 | –
– | – | 0% | 1170 nM (antagonist) | – | COc1ccc(C(=O)Nc2cc(-c3ccccc3)nc(-c3ccccc3)n2)cc1 | Activity [8]: 30%
4% | 224 nM (antagonist) | 0% | – | – | CC(C)(C)C(=O)Nc1nc(-c2ccccc2)cc(-c2ccccc2)n1 | –
– | – | – | 170 nM (antagonist) | 196 nM (antagonist) | O=C(Nc1cc(-c2ccccc2)nc(-c2ccccc2)n1)C1CCCC1 | Activity [6]: 60%; Activity ([3]; filed as antagonist): 52%; Activity [7]: Antagonist
23% | 25.1 nM (antagonist) | 42% | – | – | CC(C)CC(=O)Nc1nc(-c2ccccc2)cc(-c2ccccc2)n1 | –
39% | – | 32% | – | – | CC(C)(C)CC(=O)Nc1cc(-c2ccccc2)nc(-c2ccccc2)n1 | Activity [3]: 4%
– | 7.58 nM (antagonist) | – | 25 nM (antagonist) | 189 nM (antagonist) | O=C(Nc1cc(-c2ccccc2)nc(-c2ccccc2)n1)C1CC1 | –
57% | – | – | – | 381 nM (antagonist) | CCC(CC)C(=O)Nc1cc(-c2ccccc2)nc(-c2ccccc2)n1 | Activity ([3]; filed as antagonist): 72%
38% | 309 nM (antagonist) | 5% | – | – | O=C(Nc1nc(-c2ccccc2)cc(-c2ccccc2)n1)c1ccccc1 | –
39% | 11.4 nM (antagonist) | 11% | – | – | O=C(Nc1nc(-c2ccccc2)cc(-c2ccccc2)n1)C1CCCC1 | Activity [3]: 42%
41% | 368 nM (antagonist) | 22% | – | – | O=C(Nc1nc(-c2ccccc2)cc(-c2ccccc2)n1)c1cccc(Cl)c1 | –
30% | – | 0% | – | – | O=C(Nc1nc(-c2ccccc2)cc(-c2ccccc2)n1)c1ccc(Cl)c(Cl)c1 | Activity [8]: 0%
38% | 3.7 nM (antagonist) | 7% | – | – | CCCC(=O)Nc1nc(-c2ccccc2)cc(-c2ccccc2)n1 | Activity ([3]; filed as antagonist): 54%
9% | 119 nM (antagonist) | 31% | – | – | O=C(Nc1nc(-c2ccccc2)cc(-c2ccccc2)n1)C1CCCCC1 | –
– | – | – | 447 nM (antagonist) | 157 nM (antagonist) | CC(C)CC(=O)Nc1cc(-c2ccccc2)nc(-c2ccccc2)n1 | –
18% | 107 nM (antagonist) | 33% | – | – | O=C(Nc1nc(-c2ccccc2)cc(-c2ccccc2)n1)C1CCC1 | –
